# Screening data as filed in PubChem BioAssay.
# bIAP act: intestinal alkaline phosphatase (bovine) activation; purified bovine IAP, CDP-star luminescence, 30 min; hits give high values; fold of DMSO-control signal, blank-subtracted; activation factor at 20 µM; hit rate 0.17% among 200,000; AID 1016;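 active = activation factor of 2 or more at 20 µM, a signal rise over negative controls twice the positive control's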
# hIAP activ: human IAP activation. activation factor at 10 µM. AID 2524. hit rate 0.16% among 330,000. purified human IAP, CDP-Star luminescence, 30 min; hits give high values; 1 = vehicle-only enzyme, 0 = enzyme-free background;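 active = activation factor of the enzyme at least 2-fold when tested at 20 µM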
# Target sequence (P09923 whole entry, looked up): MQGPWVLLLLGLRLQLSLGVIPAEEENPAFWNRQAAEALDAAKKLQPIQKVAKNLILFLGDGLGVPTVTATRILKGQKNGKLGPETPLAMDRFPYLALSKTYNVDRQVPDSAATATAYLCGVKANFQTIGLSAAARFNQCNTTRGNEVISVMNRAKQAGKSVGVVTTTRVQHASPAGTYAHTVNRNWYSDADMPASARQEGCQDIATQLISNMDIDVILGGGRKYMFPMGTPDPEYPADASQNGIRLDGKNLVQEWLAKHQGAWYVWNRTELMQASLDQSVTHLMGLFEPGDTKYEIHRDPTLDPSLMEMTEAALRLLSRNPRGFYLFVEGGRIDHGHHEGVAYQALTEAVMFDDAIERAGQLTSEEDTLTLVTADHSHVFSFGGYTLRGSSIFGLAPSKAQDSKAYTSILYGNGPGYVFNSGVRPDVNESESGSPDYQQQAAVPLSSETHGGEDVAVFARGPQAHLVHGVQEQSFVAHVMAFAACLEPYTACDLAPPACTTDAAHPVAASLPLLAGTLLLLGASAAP
# mIAP activ: mouse IAP activation | hit rate 0.24% among 330,000 | activation factor at 10 µM | muIAP, CDP-Star luminescence, 30 min; hits give high values; 1 = vehicle-only enzyme signal, 0 = enzyme-free wells;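 active = activation factor of at least 2 at 20 µM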
#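 also added = chemiluminescent substrate CDP-Star | test system = mouse IAP enzyme | signal = chemiluminescence readout | compound = DMSO-dissolved test compounds | incubation = 30 min at room temperature | benchmarks = DMSO wells, no-enzyme wells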
# mIAP block: mouse IAP inhibition; purified mouse IAP, CDP-Star luminescence, 30 min; inhibition, % at 10 µM; hit rate 0.2% among 330,000; AID 2806;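 active = inhibition of at least 40% at 10 µM in the primary screen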;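 also: plate controls were DMSO with enzyme for no effect and no enzyme wells for full effect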
# hIAP block: human IAP inhibition; P09923; purified IAP, CDP-Star luminescence, 30 min; inhibition, % at 10 µM; hit rate 0.12% among 330,000; AID 2544;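 active = inhibition reaching a set limit with compound at 10 µM in the primary screen, cut at about 35% in these data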;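 also: plate controls were DMSO wells with enzyme for no effect and no-enzyme buffer wells for full effect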
# bIAP inhibitor: intestinal alkaline phosphatase (bovine) inhibition; purified bovine IAP, CDP-star luminescence, 30 min; inhibition, % at 20 µM; 190,000 tested, under 10 active; AID 1019;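 active = over 50% inhibition of intestinal alkaline phosphatase at 20 µM in the single-dose screen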
#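 System: Purified bovine intestinal alkaline phosphatase (IAP) enzyme | Input: IAP diluted 1/65,000,000 in the well | Also added: CDP-star chemiluminescent phosphatase substrate, 30 µM final | Dosing: 20 µM single dose | Times: Enzyme reaction for 30 min at room temperature | Detection: Luminescence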
# The depositor's hits bear a star; nt = not tested or not shown. A selection: hits, their analogues and other compounds. The true share with any hit is near 0.77%.
SMILES,bIAP act,hIAP activ,mIAP activ,mIAP block,hIAP block,bIAP inhibitor
CC(C)NC[C@@H](O)c1ccc(O)c(O)c1,0.9,1.1,0.57,43*,-5,11
CS(=O)(=O)c1ccc(Cl)c(NC(=O)CSC(=S)N2CCCC2)c1,nt,0.93,1.1,-11,7,nt
COc1ccc(C(CCc2ccc(C)o2)NC(=O)Nc2ccc(OC)cc2OC)cc1 (centres undefined),1.1,0.83,2*,-104,17,-12
Cc1ccc(NC(=S)NCC(C)CSc2ccc(Cl)cc2)cc1 (centres undefined),0.7,1.4,2.7*,-165,-36,31
O=C(NCCS(=O)(=O)N1CCN(c2cccc(Cl)c2)CC1)c1ccc2c(c1)OCO2,nt,0.88,1,-4,12,nt
C[C@@H]1CN([C@@H](C)CO)C(=O)c2cc(NC(=O)Nc3ccccc3)ccc2O[C@H]1CN(C)C(=O)Nc1cccc2ccccc12,nt,1.1,2.7*,-167,-12,nt
O=C(Nc1ccncc1)Nc1cccc(Cl)c1Cl,nt,1.3,1.7,-73,-25,nt
CCOc1ccc(CCNC(=O)COC(=O)CCc2cc(OC)c(OC)c(OC)c2)cc1OCC,nt,1.1,0.96,4,-5,nt
CN(C)/C=C(\C#N)C(N)=C(C#N)C#N,1,1.1,1,-3,-12,0
COC(=O)c1ccccc1N1C(=O)C2C(C1=O)[C@H]1C=C[C@@H]2C1 (some centres undefined),0.9,0.96,0.5,50*,4,11
CCOC(=O)c1cnc(-n2nc(C)cc2C)nc1NNc1nc(-c2ccccc2)cc(-c2ccccc2)n1,0.9,0.94,0.89,11,6,12
Fc1c(F)c(F)c(N/N=C/c2c[nH]c3ccccc23)c(F)c1F,2.7*,1.1,0.94,6,-12,-169
Cc1ccc(N2CC(C(=O)N3CCC(C(=O)Nc4nnc(C(C)C)s4)CC3)CC2=O)cc1 (centres undefined),nt,1.1,1,-4,-13,nt
CCOC(=O)c1sc(N=NC2=C(O)CCCC2=O)c(C(=O)OCC)c1C,1.1,0.76,0.6,40*,24,-12
CCO[C@@H]1OC(C(=O)NC2CC2)=C[C@H](c2ccccc2)[C@H]1CCCO,1,0.83,1,-3,17,-2
O=Cc1[nH]c2ccccc2c1N(C(=O)CCl)c1ccc([N+](=O)[O-])cc1,nt,0.65,0.97,3,35*,nt
c1ccc2[nH]c(CCCCc3nc4ccccc4[nH]3)nc2c1,nt,1.4,1.1,-6,-43,nt
COc1ccccc1NC(=S)NCCC(c1ccccc1)c1ccccc1,1,1.1,2.1*,-108,-6,2
CC(=O)c1ccc(OCc2ccc(C(=O)c3ccccc3)cc2)cc1,1.1,1,1,0,-3,-10
N#Cc1cc2c(nc1SCc1ccccc1)CCCCC2,0.6,0.76,1,-1,24,36
Cc1c(C(=O)Nc2ccccc2[N+](=O)[O-])csc1-c1ccccc1,3.7*,0.87,0.91,9,13,-266
O=C(Nc1ccccc1)Nc1nc(-c2ccc(F)cc2)cs1,0.8,0.95,2.5*,-153,5,19
C1CCCCCC(NCCN2CCNCC2)CCCCC1,nt,1.1,1.1,-8,-9,nt
COc1ccccc1NS(=O)(=O)c1cccc(NC(=O)Nc2cccc(Cl)c2)c1,0.9,1.1,2.2*,-124,-6,10
C[C@@H]1C(NC(=O)c2ccccc2)CC2CC1C2(C)C (some centres undefined),nt,1.1,1.1,-7,-9,nt
SMILES,bIAP act,hIAP activ,mIAP activ,mIAP block,hIAP block,bIAP inhibitor
COc1ccccc1[C@H]1C(c2ccc(F)cc2)=NN(c2ccccc2)[C@@H]1CO,nt,nt,1.6,-56,nt,nt
O=C(/C=C/c1ccc([N+](=O)[O-])cc1)NCc1cccs1,4.9*,1.2,1.1,-10,-20,-387
CCc1cccc(CN2CCC(CNC(=O)Nc3ccc(Cl)cc3)CC2)c1,1.4,1.4,3.6*,-259,-43,-38
C[C@H](CO)N1C[C@H](C)[C@@H](CN(C)C(=O)Nc2ccc(C(F)(F)F)cc2)Oc2ccc(NC(=O)NC3CCCCC3)cc2C1=O,nt,1.2,3.1*,-212,-24,nt
Cc1ccccc1C(=O)NC(CC(C)C)C(=O)OCC(=O)c1c(N)n(C)c(=O)n(C)c1=O (centres undefined),2.1*,1.1,1,-4,-7,-105
COc1cccc(-c2cc(C(=O)N3CCc4ccccc4C3)[nH]n2)c1,nt,0.99,1.1,-14,1,nt
CC(NC(=O)NC1CCCCC1)C(c1cccs1)N1CCN(c2ccccc2)CC1 (centres undefined),1.3,0.79,2*,-100,22,-32
CC(C)(C)OC(=O)N1CCC(NC(=O)c2[nH]cnc2C(=O)Nc2ccc(Cl)cc2)CC1,nt,1.6,0.97,3,-65,nt
C[C@H](CO)N1C[C@H](C)[C@H](CN(C)S(=O)(=O)c2cn(C)cn2)Oc2ccc(NC(=O)Nc3ccc(C(F)(F)F)cc3)cc2CC1=O,nt,1.1,2.7*,-169,-8,nt
CCc1cccc(CC)c1NC(=O)COC(=O)C1(C)CC1(Cl)Cl (centres undefined),1,1.1,1.1,-14,-13,0
COc1cccc(NC(=O)Nc2cc(Cl)ccc2C)c1,1.2,0.84,2.2*,-123,16,-16
CC(C)[C@H](N[C@@H](C)c1ccccc1)c1c(O)ccc2ccccc12,nt,1,0.98,2,-4,nt
O=C(Nc1cccc(C(F)(F)F)c1)NC1CCN(S(=O)(=O)c2ccc(F)cc2)CC1,0.9,0.93,2.3*,-134,7,12
Cc1ccc(S(=O)(=O)N(C)CCCC(=O)n2nc(C)cc2C)cc1,1,1.1,1.1,-6,-13,5
Cc1c(C)n(Cc2ccccc2)c2ccc(C(=O)OCCCN(C)C)cc12,2.2*,0.97,1.1,-9,3,-120
CCN1CCN(c2ccc(S(=O)(=O)N3CCCCC3)cc2NC(=O)c2cc3ccccc3o2)CC1,nt,0.87,1.1,-6,13,nt
Cc1nn(Cc2ccc(F)cc2)c(C)c1NC(=O)C1c2ccccc2Oc2ccccc21,0.8,1.2,2.9*,-188,-20,18
C[C@H]1C(c2ccc(F)cc2)=NN(c2ccccc2)[C@@H]1CO,nt,nt,1.6,-59,nt,nt
C[C@H]1CN([C@@H](C)CO)C(=O)c2cc(NC(=O)NC3CCCCC3)ccc2O[C@H]1CN(C)C(=O)Nc1ccc(C(F)(F)F)cc1,nt,0.98,2*,-102,2,nt
CCC(NC(=S)NCc1ccc(F)cc1)c1ccc(C(C)C)cc1 (centres undefined),nt,0.9,4.1*,-315,10,nt
Cc1ccc(CN2CCC(c3nc4ccc(Cl)cc4[nH]3)CC2)cc1,1.4,1.1,1.6,-60,-7,-38
COc1ccc(NC(=O)c2csc(Cc3ccccc3)n2)cc1,0.4,0.87,0.93,7,13,nt
Cc1ccc2c(CC(=O)N(C)c3c(N)n(Cc4ccccc4)c(=O)[nH]c3=O)coc2c1,nt,0.96,1.1,-5,4,nt
